According to ChEMBL document CHEMBL3992547, “Antimicrobial activity of rhodanine-3-acetic acid derivatives” (Bioorg Med Chem, 2017):
Activity calls are given as the source filed them.

Key:
Klebsiella pneumoniae [1] = test: Antibacterial activity against ESBL positive Klebsiella pneumoniae J 14368/08 up to 500 uM incubated for 24 to 48 hrs under dark condition by microdilution broth assay; format: functional
Method in brief: (§1)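 Broth microdilution per M07-A07, modified, in Mueller-Hinton broth adjusted to pH 7.4 (±0.2). Inoculum is prepared in sterile water to McFarland 0.5 (1.5 × 10⁸ CFU/mL). Plates are incubated in the dark at 35 °C in humid air. MIC is read after 24 and 48 h as at least 95% growth reduction versus control (IC₉₅).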

[2] = system: Staphylococcus epidermidis; test: Antibacterial activity against Staphylococcus epidermidis H 6966/08 incubated for 24 hrs under dark condition by microdilution broth assay; format: functional; details: H 6966/08, 24 h; method in brief: as §1
[3] = system: Mycobacterium tuberculosis; test: Antimycobacterial activity against Mycobacterium tuberculosis H37Rv 331/88 measured after 21 days by micromethod; format: functional; details: H37Rv 331/88, 504 h
Aspergillus fumigatus [4] = test: Antifungal activity against Aspergillus fumigatus 231 after 24 hrs by microdilution broth assay; format: functional; details: Aspergillus fumigatus, 231, 24 h
Method in brief: (§2)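 Broth microdilution per CLSI M27-A3 and M38-A2 in RPMI 1640 with glutamine, buffered to pH 7.0 with MOPS. Compounds are diluted in DMSO. Final inoculum is 5 × 10³ CFU/mL for yeasts and 0.5–5 × 10⁴ CFU/mL for moulds. Plates are incubated in the dark at 35 °C in humid air and read visually and/or at 540 nm after 24 and 48 h. MIC is ≥80% growth reduction (IC₈₀) for yeasts and ≥50% (IC₅₀) for filamentous fungi.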

Escherichia coli [5] = test: Antibacterial activity against Escherichia coli CCM 4517 incubated for 24 hrs under dark condition by microdilution broth assay; format: functional; details: CCM 4517, 24 h; method in brief: as §1
Staphylococcus aureus [6] = test: Antibacterial activity against Staphylococcus aureus CCM 4516/08 incubated for 24 hrs under dark condition by microdilution broth assay; format: functional; details: CCM 4516/08, 24 h; method in brief: as §1
Candida albicans [7] = test: Antifungal activity against Candida albicans ATCC 44859 after 24 hrs by microdilution broth assay; format: functional; details: ATCC 44859, 24 h; method in brief: as §2
Lichtheimia corymbifera = test: Antifungal activity against Absidia corymbifera 272 after 24 to 48 hrs hrs by microdilution broth assay; format: functional; method in brief: as §2
Enterococcus [8] = test: Antibacterial activity against Enterococcus sp. J 14365/08 incubated for 48 hrs under dark condition by microdilution broth assay; details: J 14365/08, 48 h
[9] = system: Trichophyton mentagrophytes; test: Antifungal activity against Trichophyton mentagrophytes 445 after 120 hrs by microdilution broth assay; format: functional; details: Trichophyton mentagrophytes, 445, 120 h
Method in brief: (§3)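 Broth microdilution per CLSI M38-A2 in RPMI 1640 with glutamine, buffered to pH 7.0 with MOPS, with DMSO as diluent. Final inoculum is 0.5–5 × 10⁴ CFU/mL. Plates are incubated in the dark at 35 °C in humid air and read visually and/or at 540 nm after 72 and 120 h. MIC is at least 50% growth reduction versus control.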

Mycobacterium kansasii [10] = test: Antimycobacterial activity against Mycobacterium kansasii isolate 6509/96 after 21 days by micromethod; format: functional; details: isolate 6509/96, 504 h
[11] = Solubility of the compound in Sula's semisynthetic medium up to 1 mM; format: physicochemical
Mycobacterium kansasii [12] = test: Antimycobacterial activity against Mycobacterium kansasii isolate 235/80 after 14 days by micromethod; format: functional; details: isolate 235/80, 336 h
Mycobacterium kansasii [13] = test: Antimycobacterial activity against Mycobacterium kansasii isolate 6509/96 after 7 days by micromethod; format: functional; details: isolate 6509/96, 168 h
Pseudomonas aeruginosa = test: Antibacterial activity against Pseudomonas aeruginosa CCM 1961 up to 500 uM incubated for 24 to 48 hrs under dark condition by microdilution broth assay; format: functional; method in brief: as §1
Mycobacterium kansasii [14] = test: Antimycobacterial activity against Mycobacterium kansasii isolate 6509/96 after 14 days by micromethod; format: functional; details: isolate 6509/96, 336 h
Candida albicans [15] = test: Antifungal activity against Candida albicans ATCC 44859 after 48 hrs by microdilution broth assay; format: functional; details: ATCC 44859, 48 h; method in brief: as §2
Pichia kudriavzevii = test: Antifungal activity against Candida krusei E28 after 24 to 48 hrs hrs by microdilution broth assay; format: functional; method in brief: as §2
Aspergillus fumigatus [16] = test: Antifungal activity against Aspergillus fumigatus 231 after 48 hrs by microdilution broth assay; format: functional; details: Aspergillus fumigatus, 231, 48 h; method in brief: as §2
Trichosporon asahii [17] = test: Antifungal activity against Trichosporon asahii 1188 after 24 hrs by microdilution broth assay; format: functional; details: Trichosporon asahii, 1188, 24 h; method in brief: as §2
Enterococcus [18] = test: Antibacterial activity against Enterococcus sp. J 14365/08 incubated for 24 hrs under dark condition by microdilution broth assay; details: J 14365/08, 24 h
[19] = system: Staphylococcus epidermidis; test: Antibacterial activity against Staphylococcus epidermidis H 6966/08 incubated for 48 hrs under dark condition by microdilution broth assay; format: functional; details: H 6966/08, 48 h; method in brief: as §1
Staphylococcus aureus [20] = test: Antibacterial activity against Staphylococcus aureus CCM 4516/08 incubated for 48 hrs under dark condition by microdilution broth assay; format: functional; details: CCM 4516/08, 48 h; method in brief: as §1
Mycobacterium kansasii [21] = test: Antimycobacterial activity against Mycobacterium kansasii isolate 235/80 after 7 days by micromethod; format: functional; details: isolate 235/80, 168 h
Trichosporon asahii [22] = test: Antifungal activity against Trichosporon asahii 1188 after 48 hrs by microdilution broth assay; format: functional; details: Trichosporon asahii, 1188, 48 h; method in brief: as §2
[23] = system: Mycobacterium tuberculosis; test: Antimycobacterial activity against Mycobacterium tuberculosis H37Rv 331/88 measured after 14 days by micromethod; format: functional; details: H37Rv 331/88, 336 h
Klebsiella pneumoniae [24] = test: Antibacterial activity against Klebsiella pneumoniae D 11750/08 up to 500 uM incubated for 24 to 48 hrs under dark condition by microdilution broth assay; format: functional; method in brief: as §1
Candida tropicalis [25] = test: Antifungal activity against Candida tropicalis 156 after 48 hrs by microdilution broth assay; format: functional; details: Candida tropicalis, 156, 48 h; method in brief: as §2
Mycobacterium kansasii [26] = test: Antimycobacterial activity against Mycobacterium kansasii isolate 235/80 after 21 days by micromethod; format: functional; details: isolate 235/80, 504 h
Escherichia coli [27] = test: Antibacterial activity against Escherichia coli CCM 4517 incubated for 48 hrs under dark condition by microdilution broth assay; format: functional; details: CCM 4517, 48 h; method in brief: as §1
Staphylococcus aureus [28] = test: Antibacterial activity against methicillin-resistant Staphylococcus aureus H 5996/08 incubated for 24 hrs under dark condition by microdilution broth assay; format: functional; details: H 5996/08, 24 h
Method in brief: (§4)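 Microdilution broth method modified per M07-A07, in Mueller-Hinton broth adjusted to pH 7.4 (±0.2). Inoculum made in sterile water to 0.5 McFarland (1.5 × 10⁸ CFU/mL). Plates incubated in the dark at 35 °C in a humid atmosphere, with reads at 24 and 48 h. MIC taken as at least 95% growth reduction (IC₉₅) versus control.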

Staphylococcus aureus [29] = test: Antibacterial activity against methicillin-resistant Staphylococcus aureus H 5996/08 incubated for 48 hrs under dark condition by microdilution broth assay; format: functional; details: H 5996/08, 48 h; method in brief: as §4
Mycobacterium avium [30] = test: Antimycobacterial activity against Mycobacterium avium 330/88 measured after 14 days by micromethod; format: functional; details: 330/88, 336 h
Candida tropicalis [31] = test: Antifungal activity against Candida tropicalis 156 after 24 hrs by microdilution broth assay; format: functional; details: Candida tropicalis, 156, 24 h; method in brief: as §2
Mycobacterium avium [32] = test: Antimycobacterial activity against Mycobacterium avium 330/88 measured after 21 days by micromethod; format: functional; details: 330/88, 504 h
[33] = system: Trichophyton mentagrophytes; test: Antifungal activity against Trichophyton mentagrophytes 445 after 72 hrs by microdilution broth assay; format: functional; details: Trichophyton mentagrophytes, 445, 72 h; method in brief: as §3
Nakaseomyces glabratus [34] = test: Antifungal activity against Candida glabrata 20/I after 24 hrs by microdilution broth assay; format: functional; method in brief: as §2
Nakaseomyces glabratus [35] = test: Antifungal activity against Candida glabrata 20/I after 48 hrs by microdilution broth assay; format: functional; method in brief: as §2

O=C(CN1C(=O)CSC1=S)Oc1ccc(C(F)(F)F)cc1
1000 µM: MIC [3] | MIC (Mycobacterium kansasii [10]) | MIC (Mycobacterium kansasii [12]) | MIC (Mycobacterium kansasii [13]) | MIC (Mycobacterium kansasii [14]) | MIC (Mycobacterium kansasii [21]) | MIC (Mycobacterium kansasii [26]) | MIC (Mycobacterium avium [30]) | MIC (Mycobacterium avium [32])
inactive: Activity (Klebsiella pneumoniae [1]) | Activity (Lichtheimia corymbifera) | Activity (Pseudomonas aeruginosa) | Activity (Pichia kudriavzevii) | Activity (Klebsiella pneumoniae [24])
62.5 µM: MIC95 (Enterococcus [8]) | MIC95 [19] | MIC95 (Staphylococcus aureus [20]) | MIC95 (Staphylococcus aureus [29])
15.6 µM: MIC95 [2] | MIC95 (Staphylococcus aureus [6]) | MIC95 (Enterococcus [18]) | MIC95 (Staphylococcus aureus [28])
> 500 µM: MIC50 (Aspergillus fumigatus [4]) | MIC95 (Escherichia coli [5]) | MIC80 (Candida albicans [7]) | MIC80 (Candida albicans [15]) | MIC50 (Aspergillus fumigatus [16]) | MIC80 (Trichosporon asahii [22]) | MIC80 (Candida tropicalis [25]) | MIC95 (Escherichia coli [27]) | MIC80 (Candida tropicalis [31]) | MIC80 (Nakaseomyces glabratus [35])
125 µM: MIC50 [33]
250 µM: MIC50 [9]
Soluble: solubility [11]
500 µM: MIC80 (Trichosporon asahii [17]) | MIC [23] | MIC80 (Nakaseomyces glabratus [34])
